Data set [1] deals with Mitogen-activated protein kinase 14 (Homo sapiens, UniProt Q16539). The experiment in a line: Inhibition of GST-fused p38alpha expressed in Escherichia coli. In a few lines:
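GST-tagged p38 and MEK6 at the N-terminus, purified from E. coli. Reaction ran 60 min at rt, was EDTA-quenched, and was read with streptavidin SPA beads. IC50 was fitted from % inhibition against ±EDTA controls. Values are means of >2 experiments.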

Data set [2] in a line: Metabolic stability in rat liver S9 microsomal fraction assessed as parent compound turnover after 30 mins. The class given is ADME, subcellular. Conditions: read-out: Stability. In a few lines: (§1)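 Test compound was incubated with liver S9 fraction (5 mg protein/mL) for 30 min. Read-out is % turnover of parent compound. Values are means of ≥2 incubations.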
Data set [3] in a line: Metabolic stability in dog liver S9 microsomal fraction assessed as parent compound turnover after 30 mins. Conditions: read-out: Stability. The class given is ADME, subcellular, Canis lupus familiaris. In a few lines:
as §1

Data set [4] in a line: Half life in Lewis rat at 1 mg/kg, iv. Also on record: dose 1 mg/kg, route intravenous. The class given is ADME, organism-based. Conditions: in vivo.
Data set [5] is described as follows: Bioavailability in Lewis rat at 1 mg/kg, iv. The data set is classed as ADME, organism-based. Conditions: in vivo.
Data set [6] can be described thus: AUC in Lewis rat at 1 mg/kg, iv. The data set is classed as ADME, organism-based. Also on record: dose 1 mg/kg, route intravenous. Conditions: plasma.
Data set [7] in a line: Volume of distribution at steady state in Lewis rat at 1 mg/kg, iv. The class given is ADME, organism-based. Also on record: dose 1 mg/kg, route intravenous. Conditions: in vivo, read-out: Vdss.
A short description of data set [8]: Clearance in Lewis rat at 1 mg/kg, iv. The class given is ADME, organism-based. Also on record: dose 1 mg/kg, route intravenous. Conditions: in vivo.
The nature of data set [9]: AUC in Beagle dog at 1 mg/kg, iv. The data set is classed as ADME, organism-based, Canis lupus familiaris. Also on record: dose 1 mg/kg, route intravenous. As to conditions: plasma.
A short description of data set [10]: Bioavailability in Beagle dog at 1 mg/kg, iv. The class given is ADME, organism-based, Canis lupus familiaris. Conditions: in vivo.
The nature of data set [11]: Volume of distribution at steady state in Beagle dog at 1 mg/kg, iv. The data set is classed as ADME, organism-based, Canis lupus familiaris. Conditions: in vivo, read-out: Vdss. Also on record: dose 1 mg/kg, route intravenous.
Data set [12] can be described thus: Half life in Beagle dog at 1 mg/kg, iv. The class given is ADME, organism-based, Canis lupus familiaris. Also on record: dose 1 mg/kg, route intravenous. Conditions: in vivo.
Data set [13] in a line: Clearance in Beagle dog at 1 mg/kg, iv. The data set is classed as ADME, organism-based, Canis lupus familiaris. Also on record: dose 1 mg/kg, route intravenous. As to conditions: in vivo.
Data set [14] deals with Cyclin-dependent kinase 2 (Homo sapiens, UniProt P24941). In words: Inhibition of CDK2/CyclinA.
The target of the next data set is Angiopoietin-1 receptor (Homo sapiens, UniProt Q02763). The experiment in a line: Inhibition of TIE2.
Data set [15] can be described thus: Bioavailability in Lewis rat at 5 mg/kg, iv. The class given is ADME, organism-based. Conditions: in vivo.
Data set [16] has as its target Receptor tyrosine-protein kinase erbB-2 (Homo sapiens, UniProt P04626). The experiment in a line: Inhibition of ERBB2.
The target in data set [17] is RAC-gamma serine/threonine-protein kinase (Homo sapiens, UniProt Q9Y243). The experiment in a line: Inhibition of AKT3.
Data set [18] can be described thus: Half life in Lewis rat at 5 mg/kg, iv. The class given is ADME, organism-based. Also on record: dose 5 mg/kg, route intravenous. Conditions: in vivo.
Data set [19] concerns the target [Pyruvate dehydrogenase (acetyl-transferring)] kinase isozyme 4, mitochondrial (Homo sapiens, UniProt Q16654). The experiment in a line: Inhibition of PDHK4.
In data set [20] the target is Macrophage colony-stimulating factor 1 receptor (Homo sapiens, UniProt P07333). The experiment in a line: Inhibition of C-FMS.
A further data set concerns PBMC. The experiment in a line: Inhibition of LPS-induced TNF release in human PBMC. The class given is functional, cell-based.
A short description of data set [21]: Volume of distribution at steady state in Lewis rat at 5 mg/kg, iv. The data set is classed as ADME, organism-based. Also on record: dose 5 mg/kg, route intravenous. Conditions: in vivo, read-out: Vdss.
Data set [22] can be described thus: Clearance in Lewis rat at 5 mg/kg, iv. The class given is ADME, organism-based. Also on record: dose 5 mg/kg, route intravenous. Conditions: in vivo.
Data set [23] in a line: AUC in Lewis rat at 5 mg/kg, iv. The data set is classed as ADME, organism-based. Also on record: dose 5 mg/kg, route intravenous. As to conditions: plasma.
Data set [24] concerns the target Receptor tyrosine-protein kinase erbB-4 (Homo sapiens, UniProt Q15303). The experiment in a line: Inhibition of ERBB4.
Data set [25] concerns the target Glycogen synthase kinase-3 beta (Homo sapiens, UniProt P49841). In words: Inhibition of GSK3-beta.
The target in data set [26] is Vascular endothelial growth factor receptor 2 (Homo sapiens, UniProt P35968). The experiment in a line: Inhibition of VEGFR2.
The test system of a further data set is Mus musculus. In words: Inhibition of LPS-induced TNF production in mouse at 30 mg/kg, po. The data set is classed as functional.

pIC50: −log10 of the molar value.

Chain of Mitogen-activated protein kinase 14 (Q16539 whole entry, the tested form may be a part): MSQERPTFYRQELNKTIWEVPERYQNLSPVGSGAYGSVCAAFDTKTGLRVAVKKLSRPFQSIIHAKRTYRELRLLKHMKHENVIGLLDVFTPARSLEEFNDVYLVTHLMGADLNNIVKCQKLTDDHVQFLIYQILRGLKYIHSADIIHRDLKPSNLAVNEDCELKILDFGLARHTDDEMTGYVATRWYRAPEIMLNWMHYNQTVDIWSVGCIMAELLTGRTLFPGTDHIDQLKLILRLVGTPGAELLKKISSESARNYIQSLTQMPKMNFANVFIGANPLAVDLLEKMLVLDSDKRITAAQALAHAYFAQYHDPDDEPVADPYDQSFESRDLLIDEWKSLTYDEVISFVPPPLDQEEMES
Chain of [Pyruvate dehydrogenase (acetyl-transferring)] kinase isozyme 4, mitochondrial (Q16654 whole entry): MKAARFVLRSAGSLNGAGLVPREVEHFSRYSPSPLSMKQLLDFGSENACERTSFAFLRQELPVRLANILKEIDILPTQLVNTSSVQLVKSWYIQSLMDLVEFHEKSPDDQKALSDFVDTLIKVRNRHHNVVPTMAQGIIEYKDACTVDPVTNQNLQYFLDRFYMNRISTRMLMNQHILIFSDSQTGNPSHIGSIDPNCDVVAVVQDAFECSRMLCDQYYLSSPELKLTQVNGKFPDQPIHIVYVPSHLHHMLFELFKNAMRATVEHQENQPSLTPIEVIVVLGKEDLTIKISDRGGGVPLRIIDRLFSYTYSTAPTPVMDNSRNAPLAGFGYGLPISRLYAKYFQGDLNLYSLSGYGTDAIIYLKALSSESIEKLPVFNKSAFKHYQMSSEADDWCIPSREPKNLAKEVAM
Chain of Receptor tyrosine-protein kinase erbB-4 (Q15303 whole entry): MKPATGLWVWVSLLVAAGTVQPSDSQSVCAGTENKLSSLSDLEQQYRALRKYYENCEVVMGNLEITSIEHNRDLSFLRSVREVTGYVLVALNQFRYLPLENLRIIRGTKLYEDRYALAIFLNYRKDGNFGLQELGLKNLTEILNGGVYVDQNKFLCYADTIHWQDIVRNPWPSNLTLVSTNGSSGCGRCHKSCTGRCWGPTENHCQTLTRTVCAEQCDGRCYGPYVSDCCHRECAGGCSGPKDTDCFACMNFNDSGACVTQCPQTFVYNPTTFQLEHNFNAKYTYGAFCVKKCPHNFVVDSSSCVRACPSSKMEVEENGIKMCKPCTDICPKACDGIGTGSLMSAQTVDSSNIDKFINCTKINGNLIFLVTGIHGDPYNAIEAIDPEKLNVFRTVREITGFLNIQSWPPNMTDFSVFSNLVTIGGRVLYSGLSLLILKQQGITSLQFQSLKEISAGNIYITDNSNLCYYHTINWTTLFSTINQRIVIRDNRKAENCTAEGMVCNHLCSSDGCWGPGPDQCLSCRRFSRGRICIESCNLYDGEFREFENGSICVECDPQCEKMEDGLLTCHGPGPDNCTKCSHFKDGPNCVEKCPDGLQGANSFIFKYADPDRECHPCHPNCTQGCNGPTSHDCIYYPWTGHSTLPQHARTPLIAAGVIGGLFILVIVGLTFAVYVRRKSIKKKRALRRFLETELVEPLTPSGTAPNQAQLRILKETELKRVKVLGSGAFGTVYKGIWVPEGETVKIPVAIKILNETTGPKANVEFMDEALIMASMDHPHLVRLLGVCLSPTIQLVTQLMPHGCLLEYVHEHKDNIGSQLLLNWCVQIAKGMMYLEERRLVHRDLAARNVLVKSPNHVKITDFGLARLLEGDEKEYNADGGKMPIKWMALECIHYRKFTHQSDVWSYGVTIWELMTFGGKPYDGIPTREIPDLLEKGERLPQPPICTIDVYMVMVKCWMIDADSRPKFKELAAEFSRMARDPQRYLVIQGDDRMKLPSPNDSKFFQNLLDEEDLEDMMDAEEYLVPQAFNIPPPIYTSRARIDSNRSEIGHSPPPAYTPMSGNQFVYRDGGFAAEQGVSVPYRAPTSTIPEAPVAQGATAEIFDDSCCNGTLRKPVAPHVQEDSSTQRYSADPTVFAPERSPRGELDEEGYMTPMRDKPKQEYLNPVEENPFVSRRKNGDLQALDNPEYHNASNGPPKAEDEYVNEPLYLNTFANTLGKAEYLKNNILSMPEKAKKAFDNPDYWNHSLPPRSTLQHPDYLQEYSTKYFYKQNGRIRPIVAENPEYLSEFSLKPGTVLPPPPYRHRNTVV
Chain of Receptor tyrosine-protein kinase erbB-2 (P04626 whole entry): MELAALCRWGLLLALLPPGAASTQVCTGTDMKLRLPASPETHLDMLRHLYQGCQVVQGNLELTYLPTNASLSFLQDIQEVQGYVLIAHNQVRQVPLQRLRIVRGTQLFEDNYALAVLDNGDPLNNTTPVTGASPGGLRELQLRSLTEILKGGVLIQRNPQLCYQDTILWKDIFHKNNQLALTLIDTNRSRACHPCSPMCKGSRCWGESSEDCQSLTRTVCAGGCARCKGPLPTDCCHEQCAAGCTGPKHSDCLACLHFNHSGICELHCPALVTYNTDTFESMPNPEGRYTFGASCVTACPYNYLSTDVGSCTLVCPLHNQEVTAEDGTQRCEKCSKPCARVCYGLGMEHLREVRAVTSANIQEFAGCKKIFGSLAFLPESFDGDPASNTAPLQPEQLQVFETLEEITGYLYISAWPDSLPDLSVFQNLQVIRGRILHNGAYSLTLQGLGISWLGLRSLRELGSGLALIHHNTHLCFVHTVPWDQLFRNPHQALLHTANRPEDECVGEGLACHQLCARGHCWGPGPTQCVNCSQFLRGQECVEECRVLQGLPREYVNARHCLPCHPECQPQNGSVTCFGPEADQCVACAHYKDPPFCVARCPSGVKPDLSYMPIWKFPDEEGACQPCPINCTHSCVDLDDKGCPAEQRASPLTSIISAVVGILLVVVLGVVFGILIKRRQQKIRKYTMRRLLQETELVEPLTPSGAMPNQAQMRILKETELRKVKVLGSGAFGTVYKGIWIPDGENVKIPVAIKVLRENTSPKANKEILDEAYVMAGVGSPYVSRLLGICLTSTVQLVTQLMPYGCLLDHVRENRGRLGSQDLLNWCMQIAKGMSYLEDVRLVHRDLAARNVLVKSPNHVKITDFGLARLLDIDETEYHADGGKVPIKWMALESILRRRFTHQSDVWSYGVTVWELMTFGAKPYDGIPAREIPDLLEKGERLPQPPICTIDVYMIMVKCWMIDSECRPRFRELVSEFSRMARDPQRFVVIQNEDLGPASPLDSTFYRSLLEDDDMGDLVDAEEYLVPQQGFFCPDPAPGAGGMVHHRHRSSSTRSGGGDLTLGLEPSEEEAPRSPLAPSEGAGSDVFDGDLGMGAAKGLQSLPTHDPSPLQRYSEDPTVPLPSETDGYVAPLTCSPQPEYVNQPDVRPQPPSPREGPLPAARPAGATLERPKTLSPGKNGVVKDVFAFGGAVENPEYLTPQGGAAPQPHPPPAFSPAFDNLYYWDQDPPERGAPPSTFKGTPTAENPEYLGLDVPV
Chain of Macrophage colony-stimulating factor 1 receptor (P07333 whole entry): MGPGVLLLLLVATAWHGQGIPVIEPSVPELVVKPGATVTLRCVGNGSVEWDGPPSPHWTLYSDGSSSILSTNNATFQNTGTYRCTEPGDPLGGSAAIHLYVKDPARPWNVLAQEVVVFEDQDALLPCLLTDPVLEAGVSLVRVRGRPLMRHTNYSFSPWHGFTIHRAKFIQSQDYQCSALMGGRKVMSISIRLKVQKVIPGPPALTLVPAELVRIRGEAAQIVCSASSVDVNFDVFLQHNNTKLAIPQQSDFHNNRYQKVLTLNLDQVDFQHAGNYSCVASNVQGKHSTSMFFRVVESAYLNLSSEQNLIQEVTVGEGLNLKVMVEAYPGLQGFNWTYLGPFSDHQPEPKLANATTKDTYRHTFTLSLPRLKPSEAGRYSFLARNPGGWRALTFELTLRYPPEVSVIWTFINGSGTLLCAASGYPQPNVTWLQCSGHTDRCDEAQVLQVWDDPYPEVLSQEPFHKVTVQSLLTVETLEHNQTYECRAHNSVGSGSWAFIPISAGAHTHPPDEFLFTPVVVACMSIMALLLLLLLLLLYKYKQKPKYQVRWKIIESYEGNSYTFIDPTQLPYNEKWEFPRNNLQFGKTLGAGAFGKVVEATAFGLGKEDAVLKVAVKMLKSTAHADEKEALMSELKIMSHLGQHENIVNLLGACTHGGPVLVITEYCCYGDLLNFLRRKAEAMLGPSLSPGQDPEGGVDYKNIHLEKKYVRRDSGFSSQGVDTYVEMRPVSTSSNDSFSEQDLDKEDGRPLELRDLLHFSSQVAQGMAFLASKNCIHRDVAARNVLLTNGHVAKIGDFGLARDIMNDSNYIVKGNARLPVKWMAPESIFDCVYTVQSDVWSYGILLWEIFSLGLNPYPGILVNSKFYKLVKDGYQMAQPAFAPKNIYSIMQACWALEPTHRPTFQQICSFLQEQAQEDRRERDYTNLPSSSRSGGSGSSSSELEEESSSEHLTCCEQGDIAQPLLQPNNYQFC
Chain of Glycogen synthase kinase-3 beta (P49841 whole entry): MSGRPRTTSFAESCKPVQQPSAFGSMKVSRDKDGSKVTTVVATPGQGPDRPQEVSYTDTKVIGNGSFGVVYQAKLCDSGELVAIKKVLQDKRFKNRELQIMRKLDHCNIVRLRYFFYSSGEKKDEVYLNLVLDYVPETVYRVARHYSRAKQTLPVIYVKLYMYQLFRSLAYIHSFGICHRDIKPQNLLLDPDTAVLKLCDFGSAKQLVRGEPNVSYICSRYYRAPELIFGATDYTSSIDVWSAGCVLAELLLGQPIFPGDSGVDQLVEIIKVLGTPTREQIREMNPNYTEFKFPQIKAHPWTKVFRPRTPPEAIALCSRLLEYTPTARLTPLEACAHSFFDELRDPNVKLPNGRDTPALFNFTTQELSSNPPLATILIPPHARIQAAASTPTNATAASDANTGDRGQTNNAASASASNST

A word on the pIC50: it is −log10 of the IC50, conventionally taken in molar units. A higher pIC50 goes with a small IC50. In data set [1], `Cc1cccn2nc(-c3ccc(F)cc3)c(-c3ccncc3)c12` showed a pIC50 of 6.55.

Consider `Cc1ccc2c(-c3ccncc3)c(-c3ccc(F)cc3)nn2c1`, for which the metabolised at 0.5 h in data set [2] was found to be 99%; in data set [3], 81%. The compound further had a negative-log IC50 (pIC50) in [1] of 6.82.

In the case of `Cc1cccc2c(-c3ccncc3)c(-c3ccc(F)cc3)nn12`, the metabolised at 0.5 h was found to be 43% in data set [2] and 93% in [3]. This compound showed a pIC50 in [1] of 6.82.

For orientation: half-life means the time needed for the level to fall by half in the phase considered. As usually defined, the bioavailability is the share of a dose that reaches the circulation, judged against a reference dose that is usually intravenous. Read a high bioavailability as much systemic uptake. The term AUC denotes the area under the concentration-time curve, a measure of exposure. As a reminder, the clearance is the rate of elimination divided by the concentration. Lower therefore signals a low capacity for elimination. Consider `Fc1ccc(-c2nn3cc(C(F)(F)F)ccc3c2-c2ccncc2)cc1`, for which the metabolised at 0.5 h in data set [2] and in data set [3] was 0% in each case. In [4], this compound gave a half-life of 2.5 h. In addition, the bioavailability in data set [5] is 84%. In [6], this compound returned an area under the curve (AUC) of 500 ng·h/mL. The Vd in data set [7] was 5.4 L/kg. Further, the pIC50 in data set [1] is 6.70. Also, in [8], the clearance stood at 34 mL/min/kg.

In turn, `N#Cc1ccc2c(-c3ccncc3)c(-c3ccc(F)cc3)nn2c1` showed a pIC50 in data set [1] of 6.85.

In the case of `Fc1ccc(-c2nn3c(OC4CCCC4)cccc3c2-c2ccncc2)cc1`, the metabolised at 0.5 h in data set [2] came to 8%; in [3], 18%. In [1], this compound showed a pIC50 of 6.77.

Turning to `Fc1ccc(-c2nn3cc(Cl)ccc3c2-c2ccncc2)cc1`, the pIC50 in [1] was 6.82.

Regarding `Fc1ccc(-c2nn3cccc(F)c3c2-c2ccncc2)cc1`, the metabolised at 0.5 h in [2] worked out at 21%; in data set [3] it was 39%. In addition, the pIC50 in data set [1] is 6.62.

Regarding `Fc1ccc(-c2nn3c(OCC(F)(F)F)cccc3c2-c2ccncc2)cc1`, the metabolised at 0.5 h in [2] and in data set [3] was 0% each time. For the same compound, the figures for the half-life in [4] and in data set [12] were 2.1 h and 6.5 h, respectively. In addition, the bioavailability came to 72% in data set [5] and 32% in data set [10]. Also, the area under the curve (AUC) in data set [6] stood at 500 ng·h/mL; in data set [9] it was 1500 ng·h/mL. Further, the results for the Vd in data set [7] and in data set [11] were 5.4 L/kg and 8.2 L/kg, respectively. The compound further showed a negative logarithm of the IC50 (pIC50) in [1] of 7.15. Also, the clearance in data set [8] stood at 40 mL/min/kg; in [13] it was 17 mL/min/kg.

`Fc1ccc(-c2nn3cc(F)ccc3c2-c2ccncc2)cc1`: the figures for the metabolised at 0.5 h in [2] and in [3] were 1% and 23%, respectively. Moreover, the negative-log IC50 (pIC50) in data set [1] was 6.80.

With `Fc1ccc(-c2nn3c(Cl)cccc3c2-c2ccncc2)cc1`, the metabolised at 0.5 h in data set [2] was found to be 37%; in data set [3], 84%. In addition, the pIC50 in [1] was 6.82.

For the compound `CCOc1cccc2c(-c3ccncc3)c(-c3ccc(F)cc3)nn12`, in data set [1], the pIC50 is 7.30.

Regarding `Cc1ccn2nc(-c3ccc(F)cc3)c(-c3ccncc3)c2c1`, the metabolised at 0.5 h in [2] amounted to 60%. The compound also showed a half-life in [4] of 1.2 h. Also, the AUC in [6] was determined as 200 ng·h/mL. Further, the Vd in [7] is 2 L/kg. Further, the pIC50 in data set [1] is 6.80. The compound also showed a clearance in [8] of 83 mL/min/kg.

Broadly, the inhibition in vivo is the share of the control response that was lost under treatment. Consider `Fc1ccc(-c2nn3ccccc3c2-c2ccncc2)cc1` [GW434756X], for which the metabolised at 0.5 h is 27% in [2] and 81% in data set [3]. For the same compound, the pIC50 (in data set [14]; against Angiopoietin-1 receptor; in data set [16]; in data set [17]; in [19]; in data set [20]) was less than 5.00 in each case. Further, the negative-log IC50 (pIC50) in data set [1] is 6.92; with PBMC, 6.52; in data set [24], less than 5.00; in data set [25], 5.66; in [26], less than 5.00. Moreover, the bioavailability in data set [15] turned out to be 50%; in data set [10], 18%. In addition, the half-life in data set [18] is 1.2 h; in data set [12], 1.9 h. In addition, the results for the AUC in data set [9] and in data set [23] were 500 ng·h/mL and 1700 ng·h/mL, respectively. Further, the values for the Vd in data set [21] and in [11] were 3.2 L/kg and 3.8 L/kg, respectively. The clearance in data set [22] is 49 mL/min/kg; in data set [13], 34 mL/min/kg. The compound also showed an inhibition in vivo at 30 mg/kg in the data set on Mus musculus of 65%.
